Results on 19 compounds are retold here after ChEMBL document CHEMBL1149812, “Synthesis of N-aryl-5-amino-4-cyanopyrazole derivatives as potent xanthine oxidase inhibitors” (Eur J Med Chem, 2008).

Data set [1] deals with T1, Xanthine dehydrogenase/oxidase (Homo sapiens, UniProt P47989). In words: Inhibition of xanthine oxidase. The method in brief:
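Enzyme preincubated 15 min at room temperature: xanthine oxidase 0.066 U/mL in 50 mM potassium dihydrogen phosphate pH 7.4 with compound in DMSO (1% final). Started with 100 µM xanthine plus 1 mM EDTA. Mean ± SEM of 3 experiments, each in triplicate.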

A further data set has as its system MCF7. In words: Growth inhibition of human MCF7 cells after 48 hrs. It is filed as functional. As to conditions: MCF7, 48 h. A digest of the protocol:
(§1)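 SRB protein-stain assay following the NCI screening protocol. Cells kept adherent in RPMI-1640 with 5% heat-inactivated FBS, 2 mM glutamine and 50 µg/mL gentamicin at 37 °C under 5% CO2. Seeded at 7.5 × 10^4 cells/mL (NCI-H460) or 1.5 × 10^5 cells/mL (MCF-7, SF-268). Exposed 48 h to five concentrations, top 150 µM, DMSO ≤0.25%. […] Mean ± SEM of 1–6 experiments in duplicate.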

The test system of another data set is SF-268. Briefly: Growth inhibition of human SF268 cells after 48 hrs. As to conditions: SF-268, 48 h. It is filed as functional. The method in brief:
as §1

Another data set concerns NCI-H460. In words: Growth inhibition of human NCI-H460 cells after 48 hrs. Type of data set: functional. As to conditions: NCI-H460, 48 h. The method in brief:
as §1

Data set [2] addresses T1, Xanthine dehydrogenase/oxidase. Briefly: Activity of xanthine oxidase assessed as change in absorbance per min at 0.025 uM in presence of xanthine. A digest of the protocol: (§2)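 Kinetic runs: xanthine oxidase (0.066 U/mL) in 50 mM potassium dihydrogen phosphate pH 7.4 preincubated 15 min at room temperature with inhibitor in DMSO (1% final). Started with xanthine at 100, 75, 50 or 25 µM plus 1 mM EDTA. Uric acid formation read at 295 nm over 2 min as ΔA/min. Vmax and Km taken from Lineweaver–Burk plots.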

The target is the same in data set [3]. Briefly: Activity of xanthine oxidase assessed as change in absorbance per min at 0.1 uM in presence of xanthine. A digest of the protocol: as §2
The target is the same in data set [4]. Briefly: Activity of xanthine oxidase assessed as change in absorbance per min at 10 uM in presence of xanthine. The method in brief: as §2
For data set [5] the target is unchanged. Briefly: Activity of xanthine oxidase assessed as change in absorbance per min at 40 uM in presence of xanthine. A digest of the protocol: as §2
Data set [6] has the same target. In words: Inhibition of xanthine oxidase at 100 uM.

Molecules are shown by their SMILES. A value given as a limit tells only on which side of the number the result lay.

T1 sequence (P47989 whole entry): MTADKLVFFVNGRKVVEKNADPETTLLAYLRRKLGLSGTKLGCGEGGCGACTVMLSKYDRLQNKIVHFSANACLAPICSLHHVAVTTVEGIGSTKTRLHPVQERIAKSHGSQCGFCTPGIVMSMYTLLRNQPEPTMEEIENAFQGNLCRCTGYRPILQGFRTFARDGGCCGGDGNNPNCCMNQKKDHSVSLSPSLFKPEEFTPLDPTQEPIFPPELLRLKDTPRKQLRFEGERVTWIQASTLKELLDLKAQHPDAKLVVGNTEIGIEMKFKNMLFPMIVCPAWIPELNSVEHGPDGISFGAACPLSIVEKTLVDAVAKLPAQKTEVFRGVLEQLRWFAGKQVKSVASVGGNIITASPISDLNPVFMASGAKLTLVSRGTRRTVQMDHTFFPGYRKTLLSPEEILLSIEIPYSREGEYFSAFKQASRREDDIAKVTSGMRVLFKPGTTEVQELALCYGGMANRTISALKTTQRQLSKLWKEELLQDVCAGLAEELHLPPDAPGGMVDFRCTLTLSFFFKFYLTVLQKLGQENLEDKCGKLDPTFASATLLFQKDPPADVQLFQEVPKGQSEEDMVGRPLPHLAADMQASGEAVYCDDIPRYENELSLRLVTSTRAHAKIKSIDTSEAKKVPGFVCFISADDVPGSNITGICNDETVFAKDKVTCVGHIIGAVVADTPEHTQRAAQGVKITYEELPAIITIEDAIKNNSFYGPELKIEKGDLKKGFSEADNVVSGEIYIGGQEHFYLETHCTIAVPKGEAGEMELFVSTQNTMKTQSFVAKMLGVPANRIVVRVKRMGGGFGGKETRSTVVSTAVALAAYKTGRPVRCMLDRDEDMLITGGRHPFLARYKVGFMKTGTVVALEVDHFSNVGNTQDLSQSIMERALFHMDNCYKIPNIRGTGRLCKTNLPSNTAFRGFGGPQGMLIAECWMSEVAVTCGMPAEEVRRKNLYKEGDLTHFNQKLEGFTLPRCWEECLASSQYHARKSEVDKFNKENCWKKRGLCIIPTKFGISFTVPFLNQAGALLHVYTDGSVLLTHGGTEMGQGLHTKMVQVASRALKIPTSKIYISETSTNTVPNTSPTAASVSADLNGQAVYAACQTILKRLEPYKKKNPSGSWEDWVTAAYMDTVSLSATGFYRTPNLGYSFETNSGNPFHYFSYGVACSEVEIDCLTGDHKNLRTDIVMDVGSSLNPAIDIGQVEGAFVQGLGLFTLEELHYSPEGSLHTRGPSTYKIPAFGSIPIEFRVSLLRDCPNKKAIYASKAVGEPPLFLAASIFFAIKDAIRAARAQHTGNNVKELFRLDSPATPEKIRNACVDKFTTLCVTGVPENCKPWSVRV

By IC50 is commonly meant the concentration at which inhibition is half-maximal. Read a low IC50 as greater potency in that assay. The GI50 is the concentration at which growth is held to half of that of the control. `Cc1ccc(-n2ncc(C#N)c2N)cc1`: the IC50 in data set [1] is > 100 µM. The 50% growth inhibitory concentration (GI50) in the data set with MCF7, in the data set with SF-268 and in the data set with NCI-H460 was > 150 µM each time.
Consider `N#Cc1ccc(-n2ncc(C#N)c2N)cc1`, for which the IC50 in data set [1] is > 100 µM. For the same compound, the GI50 in the data set with MCF7, with SF-268 and with NCI-H460 was > 150 µM throughout.
As for `COc1ccc(-n2ncc(C#N)c2N)cc1`, the IC50 in data set [1] is > 100 µM. In addition, the GI50 with MCF7, with SF-268 and in the data set on NCI-H460 was > 150 µM in each case.
In the case of `Nc1ncnc2c1cnn2-c1ccc(C(F)(F)F)cc1`, the IC50 in [1] came out at 0.18 µM.
Compound `COC(=O)CNC(=O)c1ccc(-n2ncc3c(N)ncnc32)cc1` showed an IC50 in data set [1] of 0.08 µM. Moreover, the 50% growth inhibitory concentration (GI50) in the data set with MCF7, with SF-268 and with NCI-H460 was > 150 µM in each case. Also, the deltaA in data set [2] was found to be 0.16; in data set [3], 0.13.
As to `N#Cc1cnn(-c2ccc([N+](=O)[O-])cc2)c1N`, in [1], the IC50 is > 100 µM. Further, the concentration for 50% growth inhibition (GI50) with MCF7 worked out at 64 µM; in the data set on SF-268, 135 µM; in the data set on NCI-H460, 128 µM.
In the case of `N#Cc1cnn(-c2ccc(Cl)cc2)c1N`, the IC50 in [1] is > 100 µM. Moreover, the 50% growth inhibitory concentration (GI50) in the data set on MCF7, in the data set with SF-268 and in the data set on NCI-H460 was > 150 µM in each case.
In data set [1], `COc1ccc(-n2ncc3c(N)ncnc32)cc1` showed a 50% inhibitory concentration (IC50) of 19.6 µM. Besides, the 50% growth inhibitory concentration (GI50) with MCF7, with SF-268 and with NCI-H460 was > 150 µM throughout.
As for `Nc1ncnc2c1cnn2-c1ccc(C(=O)O)cc1`, in data set [1], the IC50 was 81 µM.
For the compound `N#Cc1cnn(-c2ccc(C(F)(F)F)cc2)c1N`, in [1], the IC50 was > 100 µM. For the same compound, the GI50 in the data set with MCF7, in the data set with SF-268 and with NCI-H460 was > 150 µM each time.
In data set [1], `N#Cc1ccc(-n2ncc3c(N)ncnc32)cc1` yielded an IC50 of 0.4 µM.
The compound `Cc1ccc(-n2ncc3c(N)ncnc32)cc1` returned an IC50 in [1] of 17.4 µM.
In data set [1], `N#Cc1cnn(-c2ccc(C(=O)O)cc2)c1N` registered an IC50 of 36.1 µM. Besides, the deltaA in data set [4] was 0.12; in [5], 0.08.
Consider `CC(=O)OC[C@H]1O[C@@H](Nc2ncnc3c2cnn3-c2ccc(C(=O)O)cc2)[C@H](OC(C)=O)[C@@H](OC(C)=O)[C@@H]1OC(C)=O`, for which the half-maximal inhibitory concentration (IC50) in data set [1] amounted to 18.4 µM. The 50% growth inhibitory concentration (GI50) in the data set with MCF7, in the data set with SF-268 and in the data set on NCI-H460 was > 150 µM each time.
As to `Nc1ncnc2c1cnn2-c1ccc([N+](=O)[O-])cc1`, the 50% inhibitory concentration (IC50) in data set [1] was determined as 2.2 µM.
The compound `COC(=O)CNC(=O)c1ccc(-n2ncc(C#N)c2N)cc1` displayed a 50% inhibitory concentration (IC50) in data set [1] of 37.9 µM. Besides, the 50% growth inhibitory concentration (GI50) in the data set on MCF7, in the data set with SF-268 and in the data set on NCI-H460 was > 150 µM throughout. For the same compound, the deltaA in [4] is on record as 0.23; in data set [5] it was 0.09.
Regarding `CC(=O)OC[C@H]1O[C@@H](Nc2c(C#N)cnn2-c2ccc(C(=O)O)cc2)[C@H](OC(C)=O)[C@@H](OC(C)=O)[C@@H]1OC(C)=O`, the IC50 in data set [1] is > 100 µM.
As a reminder, the inhibition is the relative decrease from the control value, in per cent. In data set [6], `Oc1ncnc2[nH]ncc12` [ALLOPURINOL] gave an inhibition at 100 µM of 96.3%.
On to `COc1cccc2c1C(=O)c1c(O)c3c(c(O)c1C2=O)C[C@@](O)(C(=O)CO)C[C@@H]3O[C@H]1C[C@H](N)[C@H](O)[C@H](C)O1` [DOXORUBICIN], for which the GI50 in the data set with MCF7 worked out at 0.0428 µM; with SF-268, 0.093 µM; in the data set with NCI-H460, 0.094 µM.
